STAT3 activator – increases IL-6 driven STAT3 reporter signal. activation (% of control), % at 5.6 µM. U3A cells, IL-6 STAT3-luciferase reporter, luminescence; 100% = signal with IL-6 EC80 alone. actives 0.91% (n = 190,000). AID 871;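 active = activation above the screen-wide mean of compound activation plus 3 SD, cut at about 130% in these data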;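 also: 0% = background luminescence of wells with medium and substrate only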
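Material: human STAT1-deficient U3A cells with stable STAT3-luciferase reporter / Probe or stimulus: IL-6 stimulus at 33 ng/mL final / Schedule: 1 h compound pre-exposure, 6 h IL-6 stimulation, 37 °C / Technique: luminescence / Read-out basis: percent of IL-6-only median luminescence / Control set: IL-6-only high control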
APP 5'UTR act – APP 5'UTR luciferase reporter activation. SH-SY5Y APP 5'UTR luciferase reporter, luminescence; zero percent = DMSO vehicle wells. activation, % at 2 µM. actives 1% (n = 190,000);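 active = activation above a set limit, based on mean plus 3 SD of controls, cut at about 140% in these data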
STAT1 activator – increases IFN-gamma driven STAT1 reporter signal; AID 932; NIH 3T3 STAT1-luciferase reporter, luminescence; 100% = IFN-gamma alone, no compound; actives 2.6% (n = 200,000); activation (% of control), % at 5.5 µM;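 active = activation above the screen-wide mean activation plus 3 SD, cut at about 130% in these data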;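 also: raw ratio to IFN-gamma control signal so 100% means no change and 0% no light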
NF-kB neuron act – NF-kB expression increase, human neuronal cells; NF-kB reporter expression; stronger effect = higher value; fold change at 12.5 µM; actives 1.6% (n = 190,000); AID 1239; in the data active = fold change above about 3.3
STAT3 blocker – inhibitors of IL-6 induced STAT3 signaling; U3A cells, IL-6 STAT3-luciferase reporter, luminescence; host cell line lacks STAT1; inhibition, % at 5.5 µM; actives 0.89% (n = 190,000); AID 862;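 active = inhibition above the mean inhibition across all screened compounds plus 3 SD, cut at about 44% in these data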;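 also: 0% = DMSO only wells and 100% = 100 µM nifuroxazide control wells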
STAT1 inh-1 – inhibitors of IFN-gamma induced STAT1 signaling | NIH 3T3 STAT1-luciferase reporter, luminescence | AID 920 | inhibition, % at 5.5 µM | actives 0.35% (n = 200,000);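 active = inhibition above a set limit, the mean inhibition across all tested compounds plus 3 SD, cut at about 34% in these data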;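 also: 0% = IFN-gamma with DMSO and 100% = IFN-gamma with 300 µM nifuroxazide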
STAT1 inh-2 – STAT1 inhibition, confirmation assay. shares compounds with STAT1 inh-1. NIH 3T3 STAT1-luciferase reporter, IFN-gamma, luminescence. inhibition, % at 5.5 µM. actives 55% (n = 200). AID 1263;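 active = triplicate mean inhibition exceeding the hit cutoff computed for the primary STAT1 screen, cut at about 35% in these data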;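 also: 0% = DMSO with IFN-gamma and 100% = 300 µM nifuroxazide with IFN-gamma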
NFkB inh – NF-kappaB inhibition in STAT1 inhibitor counter-screen; shares compounds with STAT1 inh-1; HEK293T NF-kB luciferase reporter, TNF-alpha induced, luminescence; inhibition, % at 5.7 µM; actives 30% (n = 200); AID 1303;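 active = inhibition above the mean of solvent-only control wells plus 3 SD of those wells, cut at about 15% in these data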;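 also: 0% = DMSO with TNF-alpha and 100% = MG-132 control with TNF-alpha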
STAT3 inh STAT1c – STAT3 inhibition in STAT1 inhibitor counter-screen | inhibition, % at 5.7 µM | actives 20% (n = 200) | shares compounds with STAT1 inh-1 | U3A cells, IL-6 STAT3 luciferase reporter, luminescence; cells lacking STAT1;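 active = inhibition above the mean of solvent-only control wells plus 3 SD, set per campaign, cut at about 25% in these data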;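 also: 0% = IL-6 plus DMSO and 100% = IL-6 plus nifuroxazide control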
STAT1 act conf – confirmation of STAT1 signaling activators; shares compounds with STAT1 activator; activation (% of control), % at 5.7 µM; actives 97% (n = 1,200); NIH 3T3 STAT1-luciferase reporter, IFN-gamma potentiation, luminescence; 100% = IFN-gamma EC80 alone, no compound; AID 1262;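 active = activation above a set limit carried over from the earlier primary STAT1 screen, cut at about 140% in these data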;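 also: simple ratio to median IFN-gamma plus DMSO wells so 0% means no light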
NFkB act – NF-kappaB activation in STAT1 activator counter-screen. shares compounds with STAT1 activator. HEK293T NF-kB luciferase reporter, TNF-alpha stimulated, luminescence; 100% = TNF-alpha with vehicle only. activation (% of control), % at 5.7 µM. actives 43% (n = 1,200). AID 1306;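 active = activation above the mean of solvent-only control wells plus 3 SD, set per campaign, cut at about 130% in these data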;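 also: TNF-alpha given at a submaximal dose yielding about 80% of full reporter signal; values are well signal over median control so 100% means no change and 0% no light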
STAT3 act 2 – activates human STAT3, counter-screen to STAT1 activators; shares compounds with STAT1 activator; U3A cells STAT3-luciferase reporter, IL-6, luminescence; cells lack STAT1; 100 = IL-6 alone, no compound effect; activation (% of control), % at 5.7 µM; actives 46% (n = 1,200); AID 1316;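 active = activation above the solvent-only control well mean plus 3 SD, set per plate batch, cut at about 110% in these data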;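 also: 0% = no luminescence and 100% = median IL-6 plus DMSO wells; higher means more STAT3 reporter activation so hits are non-selective activators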
An asterisk follows results filed as active; . = not tested or not shown. Shown are actives, neighbours in structure and some others; about 4.9% of the full set was active somewhere.

SMILES	STAT3 activator	APP 5'UTR act	STAT1 activator	NF-kB neuron act	STAT3 blocker	STAT1 inh-1	STAT1 act conf	NFkB act	STAT3 act 2	others
O=C(O)c1cn(Cc2ccccc2)nc1-c1ccccc1	97	-4	97	0.98	6	2	.	.	.
CC(=O)Nc1ccccc1C(=O)OCc1cccc(F)c1	107	3	184*	1	0	-93	182*	124	108
O=C(Nc1ccc(OC(=O)N2CCCCC2)cc1)N1CCOCC1	84	-52	66	0.64	22	36*	.	.	.	STAT1 inh-2=14;NFkB inh=5;STAT3 inh STAT1c=12
CC(=O)c1cc(C#N)c(N2CCN(C)CC2)nc1C	97	7	104	1.1	8	-8	.	.	.
O=C(Nc1ccc(OC(=O)N2CCCC2)cc1)N1CCOCC1	95	-4	99	1	10	1	.	.	.
Cc1cc(C)cc(N2C(=O)NC(=O)/C(=C\c3cccn3-c3ccc(Cl)cc3)C2=O)c1	111	1	66	1.1	-4	38*	.	.	.	STAT1 inh-2=23;NFkB inh=-39;STAT3 inh STAT1c=-21
CCCCN1C(=N)C(CC)(CC)C(=O)NC1=O	98	13	95	1.2	1	5	.	.	.
Brc1ccc2c(c1)C(OC1CN3CCC1CC3)c1ccccc1CS2 (stereo not drawn)	105	6	113	0.6	-3	-15	.	.	.
CCc1ccc(-c2nn(Cc3ccccc3)cc2C=O)cc1	122	133	170*	4.1*	-19	-75	158*	128	121*
CN1C(=O)/C(=C/c2ccc(N3CCCCCC3)o2)C(=O)NC1=S	122	28	166*	2.4	-24	-74	213*	148*	126*

High-throughput results deposited in PubChem BioAssay by several laboratories.
